Data published in ChEMBL document CHEMBL3808346, “Optimization of the phenylurea moiety in a phosphoinositide 3-kinase (PI3K) inhibitor to improve water solubility and the PK profile by introducing a solubilizing group and ortho substituents” (Bioorg Med Chem, 2016).
In brackets after ≈: the same amount, converted by molar mass.

Columns and labels:
[1] = Solubility of compound in FaSSIF at pH 6.5 by HPLC-UV analysis; format: physicochemical
Summary of the method: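 A 4-mM or 1-mM DMSO stock was freeze-dried and the residue taken up in FaSSIF (pH 6.5: sodium taurocholate, lecithin, KH2PO4, KCl, NaOH). Sonicated 10 min, shaken 2 h, centrifuged 10 min at 3000 rpm and filtered. Filtrate measured by HPLC-UV against each compound's calibration curve.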

[2] = biological target: PI3-kinase p110-alpha/p85-alpha (Homo sapiens, UniProt P42336); experiment: Inhibition of human PI3K p110alpha/p85alpha expressed in baculovirus preincubated for 20 mins followed by addition of phosphorylate phosphatidylinositol-4,5-bisphosphate as substrate and ATP measured after 15 mins by AlphaScreen competition assay
Sequence of PI3-kinase p110-alpha/p85-alpha (P27986 whole entry): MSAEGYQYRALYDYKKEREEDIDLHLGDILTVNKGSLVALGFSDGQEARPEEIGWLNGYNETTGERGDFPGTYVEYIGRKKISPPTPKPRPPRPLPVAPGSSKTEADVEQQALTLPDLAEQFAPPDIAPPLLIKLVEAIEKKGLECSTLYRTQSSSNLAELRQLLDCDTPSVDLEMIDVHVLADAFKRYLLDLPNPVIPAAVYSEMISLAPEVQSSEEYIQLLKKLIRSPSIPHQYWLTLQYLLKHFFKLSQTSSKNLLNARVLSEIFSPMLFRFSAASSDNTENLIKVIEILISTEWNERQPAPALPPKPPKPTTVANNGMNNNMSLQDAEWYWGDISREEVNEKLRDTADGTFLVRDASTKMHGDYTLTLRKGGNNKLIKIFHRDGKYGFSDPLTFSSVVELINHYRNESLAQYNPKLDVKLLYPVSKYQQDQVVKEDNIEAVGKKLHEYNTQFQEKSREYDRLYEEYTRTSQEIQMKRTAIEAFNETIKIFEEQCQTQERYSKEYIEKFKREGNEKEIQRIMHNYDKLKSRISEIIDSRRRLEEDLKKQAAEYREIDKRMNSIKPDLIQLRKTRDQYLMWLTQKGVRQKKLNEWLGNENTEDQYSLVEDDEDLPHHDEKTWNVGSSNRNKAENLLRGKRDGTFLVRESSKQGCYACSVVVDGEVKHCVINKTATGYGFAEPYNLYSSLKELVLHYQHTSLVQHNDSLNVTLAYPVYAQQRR
Sequence of PI3-kinase p110-alpha/p85-alpha (P42336 whole entry): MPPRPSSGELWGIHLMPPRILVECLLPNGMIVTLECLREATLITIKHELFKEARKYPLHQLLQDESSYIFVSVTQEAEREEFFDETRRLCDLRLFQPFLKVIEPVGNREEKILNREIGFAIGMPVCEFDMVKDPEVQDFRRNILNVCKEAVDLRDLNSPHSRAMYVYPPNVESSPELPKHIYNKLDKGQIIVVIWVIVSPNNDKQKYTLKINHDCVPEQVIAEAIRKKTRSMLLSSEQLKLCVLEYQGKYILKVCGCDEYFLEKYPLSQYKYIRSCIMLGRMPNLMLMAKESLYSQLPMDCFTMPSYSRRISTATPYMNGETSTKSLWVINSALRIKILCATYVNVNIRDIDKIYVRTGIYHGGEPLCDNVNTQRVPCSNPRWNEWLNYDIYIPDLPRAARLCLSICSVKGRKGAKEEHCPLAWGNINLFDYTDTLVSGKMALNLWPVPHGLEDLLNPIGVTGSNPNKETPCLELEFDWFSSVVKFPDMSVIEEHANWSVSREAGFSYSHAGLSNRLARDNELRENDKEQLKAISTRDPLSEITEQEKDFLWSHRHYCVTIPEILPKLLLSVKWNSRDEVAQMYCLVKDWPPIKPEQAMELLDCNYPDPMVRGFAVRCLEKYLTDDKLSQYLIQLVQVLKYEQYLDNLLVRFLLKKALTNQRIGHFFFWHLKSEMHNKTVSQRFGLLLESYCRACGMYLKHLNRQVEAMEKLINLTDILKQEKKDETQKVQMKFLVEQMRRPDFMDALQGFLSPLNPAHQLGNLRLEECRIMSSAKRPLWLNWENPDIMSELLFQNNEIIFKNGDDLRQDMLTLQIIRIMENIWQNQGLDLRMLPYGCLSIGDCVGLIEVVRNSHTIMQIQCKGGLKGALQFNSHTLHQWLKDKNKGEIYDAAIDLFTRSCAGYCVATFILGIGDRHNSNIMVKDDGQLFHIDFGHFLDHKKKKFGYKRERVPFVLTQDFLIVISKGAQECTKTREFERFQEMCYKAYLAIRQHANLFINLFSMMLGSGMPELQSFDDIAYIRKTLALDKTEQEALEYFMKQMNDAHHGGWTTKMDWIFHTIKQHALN
Summary of the method: (§1)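 Purified baculovirus-expressed human p110/p85α preincubated with compound 20 min at room temperature. Then 4 µM PI(4,5)P2 and 10 µM ATP (5 mM Hepes pH 7.5, 2.5 mM MgCl2) added for 15 min at 37 °C. PIP3 product detected by AlphaScreen competition using GST-GRP1, biotin-PIP3 and anti-GST acceptor/streptavidin donor beads, 1 h at room temperature.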

[3] = Cmax in Balb/c nude mouse at 50 mg/kg, po measured after 24 hrs by LC-MS/MS analysis; format: ADME, organism-based; set-up: dose 50 mg/kg, route oral; settings: in vivo
Summary of the method: (§2)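 Female BALB/c-nu mice, n=2 per group, single oral dose of 50 mg/kg given as a solution in 10% DMSO, 10% Cremophor EL, 15% PEG400, 15% HPCD. Heparinized blood drawn at 0.25, 2, 4, 7 and 24 h; plasma stored at –80 °C. Plasma levels by LC–MS/MS; parameters by non-compartmental analysis.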

[4] = AUC in Balb/c nude mouse at 50 mg/kg, po measured after 24 hrs by LC-MS/MS analysis; format: ADME, organism-based; set-up: dose 50 mg/kg, time < 24 hr, route oral; settings: in vivo; summary of the method: as §2
[5] = biological target: PI3K p110 beta/p85 alpha (Homo sapiens, UniProt P42338); experiment: Inhibition of human PI3K p110beta/p85alpha expressed in baculovirus preincubated for 20 mins followed by addition of phosphorylate phosphatidylinositol-4,5-bisphosphate as substrate and ATP measured after 15 mins by AlphaScreen competition assay; summary of the method: as §1
Sequence of PI3K p110 beta/p85 alpha (P27986 whole entry): as the sequence (P27986 whole entry) above
Sequence of PI3K p110 beta/p85 alpha (P42338 whole entry): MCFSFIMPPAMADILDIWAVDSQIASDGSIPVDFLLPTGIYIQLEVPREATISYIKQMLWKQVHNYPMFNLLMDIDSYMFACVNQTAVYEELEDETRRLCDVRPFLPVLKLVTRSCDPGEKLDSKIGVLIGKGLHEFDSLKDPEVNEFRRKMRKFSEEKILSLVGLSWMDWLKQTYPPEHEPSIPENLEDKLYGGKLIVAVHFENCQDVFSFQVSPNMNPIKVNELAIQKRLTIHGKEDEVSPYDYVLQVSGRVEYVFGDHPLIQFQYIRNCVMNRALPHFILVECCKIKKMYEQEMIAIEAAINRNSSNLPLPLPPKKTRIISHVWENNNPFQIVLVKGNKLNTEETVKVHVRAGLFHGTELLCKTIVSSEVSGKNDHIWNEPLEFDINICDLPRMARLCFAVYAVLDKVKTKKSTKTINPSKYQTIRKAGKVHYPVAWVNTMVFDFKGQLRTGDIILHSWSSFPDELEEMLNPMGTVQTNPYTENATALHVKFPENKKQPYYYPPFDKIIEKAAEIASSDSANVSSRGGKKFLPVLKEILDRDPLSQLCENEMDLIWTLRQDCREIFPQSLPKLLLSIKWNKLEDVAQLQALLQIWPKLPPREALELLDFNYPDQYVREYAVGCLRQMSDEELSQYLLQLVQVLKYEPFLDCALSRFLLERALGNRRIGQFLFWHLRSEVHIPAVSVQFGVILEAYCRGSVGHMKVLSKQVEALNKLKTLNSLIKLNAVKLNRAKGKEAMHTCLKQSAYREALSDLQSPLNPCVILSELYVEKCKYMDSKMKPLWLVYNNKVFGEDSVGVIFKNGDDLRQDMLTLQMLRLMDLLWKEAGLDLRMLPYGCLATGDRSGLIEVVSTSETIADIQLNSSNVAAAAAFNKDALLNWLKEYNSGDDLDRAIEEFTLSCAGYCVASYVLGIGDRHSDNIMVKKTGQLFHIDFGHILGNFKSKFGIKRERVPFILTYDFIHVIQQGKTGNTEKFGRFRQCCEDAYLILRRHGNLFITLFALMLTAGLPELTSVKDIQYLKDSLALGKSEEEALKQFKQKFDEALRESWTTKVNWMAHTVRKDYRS

[6] = Antiproliferative activity against PTEN negative human PC3 cells measured after 96 hrs by CCK-8 assay; format: functional, cell-based; settings: PC-3, 96 h
Summary of the method: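 PC-3 prostate cells (ATCC) exposed to a range of compound concentrations for 96 hours; growth inhibition read with Cell Counting Kit-8.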

[7] = Antitumor activity PTEN negative human PC3 cells xenografted into nude mouse assessed as tumor growth inhibition at 6.25 mg/kg, qd administered orally for 11 days; format: functional; settings: PC-3, po, 264 h, read-out: TGI
Summary of the method: (§3)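 PC-3 grown as subcutaneous tumors in nude mice; dosing began (day 0) at about 130 mm3. Four mice per group, randomized to vehicle or drug by oral sonde once daily on days 0–10; vehicle 10% DMSO, 10% Cremophor EL, 15% PEG400, 15% HPCD. TV = (L W²)/2; TGI = [1 − (T − T0)/(C − C0)] × 100; body weight as W/W0 × 100.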

[8] = Permeability of compound by PAMPA method; format: ADME; settings: read-out: permeability
[9] = test system: Mus musculus; experiment: Toxicity in nude mouse xenografted with PTEN negative human PC3 cells assessed as body weight loss; format: organism-based, PC-3; settings: in vivo; summary of the method: as §3
[10] = Metabolic stability in mouse liver microsomes assessed as clearance; format: ADME; settings: read-out: CLH
[11] = Metabolic stability in human liver microsomes assessed as clearance; format: ADME; settings: read-out: CLH

SMILES | solubility [1] | IC50 [2] | IC50 [6] | other results
Nc1ncc(-c2nc(N3CCOCC3)nc3c2CCN3c2cccnc2)cn1 | < 12 µg/mL | – | – | –
CCN1CCN(c2cc(F)c(NC(=O)N3CCc4c(-c5cnc(N)nc5)nc(N5CCOCC5)nc43)c(F)c2)CC1 | 20 µg/mL (≈ 35.3 µM) | – | 58 nM | Cmax [3]: 460 ng/mL; AUC at 24 h [4]: 5680 ng·h/mL; IC50 [5]: 7 nM; inhibition in vivo at 6.25 mg/kg [7]: 82%; Papp [8]: 1.1 ×10⁻⁶ cm/s; Activity [9]: Non-toxic; microsomal CLint [10]: 7.6 µL/min/mg; microsomal CLint [11]: 2.2 µL/min/mg
CN(C(=O)N1CCc2c(-c3cnc(N)nc3)nc(N3CCOCC3)nc21)c1ccccc1 | < 3 µg/mL | 130 nM | – | –
Cc1nc(N)ncc1-c1nc(N2CCOCC2)nc2c1CCN2c1cccnc1 | 56 µg/mL (≈ 143 µM) | 260 nM | – | –
CCN1CCN(c2ccc(NC(=O)N3CCc4c(-c5cnc(N)nc5)nc(N5CCOCC5)nc43)c(C)c2)CC1 | 11 µg/mL (≈ 20.2 µM) | – | 210 nM | –
CCN1CCN(C(=O)c2ccc(NC(=O)N3CCc4c(-c5cnc(N)nc5)nc(N5CCOCC5)nc43)c(C)c2)CC1 | < 18 µg/mL | 26 nM | 250 nM | –

Further lines, with some results ahead:

solubility [1] | IC50 [2] | SMILES | IC50 [6] | other results
< 14 µg/mL | 52 nM | Cc1ccccc1NC(=O)N1CCc2c(-c3cnc(N)nc3)nc(N3CCOCC3)nc21 | – | –
< 3 µg/mL | – | Nc1ncc(-c2nc(N3CCOCC3)nc3c2CCN3C(=O)Nc2ccccc2)cn1 | – | Cmax [3]: 104 ng/mL; AUC at 24 h [4]: 437 ng·h/mL
13 µg/mL (≈ 28.2 µM) | 81 nM | CC(C)c1ccccc1NC(=O)N1CCc2c(-c3cnc(N)nc3)nc(N3CCOCC3)nc21 | – | –
– | 64 nM | CCc1ccccc1NC(=O)N1CCc2c(-c3cnc(N)nc3)nc(N3CCOCC3)nc21 | – | –
